Experimental data published in ChEMBL document CHEMBL4382236, “Synthesis and biological evaluation of thielocin B1 analogues as protein-protein interaction inhibitors of PAC3 homodimer” (Bioorg Med Chem, 2018).
pIC50: −log10 of the molar value.

Key:
[1] = biological target: T1, Proteasome assembly chaperone 3 (Homo sapiens, UniProt Q9BT73); assay: Inhibition of PAC3 homodimer (unknown origin) protein-protein interaction
T1 sequence (Q9BT73 whole entry): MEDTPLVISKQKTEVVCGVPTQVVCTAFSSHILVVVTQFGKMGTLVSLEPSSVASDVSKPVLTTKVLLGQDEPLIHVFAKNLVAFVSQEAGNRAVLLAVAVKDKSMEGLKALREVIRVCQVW

PAC1-PAC2 complex = biological target: T2, PAC1-PAC2 complex (Homo sapiens, UniProt O95456+Q969U7); assay: Inhibition of PAC1/PAC2 heterodimer (unknown origin) protein-protein interaction; assay type: protein-complex assay
T2 sequence (O95456 whole entry): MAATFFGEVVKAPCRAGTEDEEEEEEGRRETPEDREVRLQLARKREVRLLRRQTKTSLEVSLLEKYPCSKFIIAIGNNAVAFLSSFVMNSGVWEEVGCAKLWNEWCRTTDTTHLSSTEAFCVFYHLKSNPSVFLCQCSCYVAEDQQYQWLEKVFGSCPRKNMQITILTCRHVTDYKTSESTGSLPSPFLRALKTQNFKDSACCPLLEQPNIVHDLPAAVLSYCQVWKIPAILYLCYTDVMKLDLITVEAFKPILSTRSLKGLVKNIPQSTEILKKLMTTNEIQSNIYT
T2 sequence (Q969U7 whole entry): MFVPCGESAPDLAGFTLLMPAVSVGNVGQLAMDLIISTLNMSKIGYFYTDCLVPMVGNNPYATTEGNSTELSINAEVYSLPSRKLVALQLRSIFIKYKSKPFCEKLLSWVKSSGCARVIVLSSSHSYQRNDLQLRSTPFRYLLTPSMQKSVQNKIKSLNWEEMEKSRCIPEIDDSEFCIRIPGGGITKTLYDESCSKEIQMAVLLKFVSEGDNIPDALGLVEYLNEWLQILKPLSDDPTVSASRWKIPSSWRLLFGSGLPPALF

[2] = biological target: T3, Proteasome assembly chaperone 3 (Homo sapiens) (UniProt Q9BT73); assay: (§1) Inhibition of N-terminal mKG-labeled PAC3/C-terminal mKG-labeled PAC3 homodimer (unknown origin) protein-protein interaction at 1 uM preincubated for 1 hr with protein followed by another protein addition and measured after 17 hrs by fluorescence based protein-fragment complementation assay relative to control
T3 sequence (whole entry): T1 sequence (Q9BT73 whole entry)
Outline: (§2)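 In vitro protein-fragment complementation assay. Compounds were added as DMSO solutions at 10, 1 or 0.1 μM. The decrease in fluorescence intensity was converted to percent inhibition.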

[3] = biological target: T3, Proteasome assembly chaperone 3 (Homo sapiens); assay: as §1, with “at 0.1” for “at 1”; outline: as §2
[4] = biological target: T4, PAC1-PAC2 complex (Homo sapiens) (UniProt O95456+Q969U7); assay: as §1, with “PAC1/C-terminal” for “PAC3/C-terminal”, “PAC2” for “PAC3 homodimer”; assay type: protein-complex assay; outline: as §2
[5] = biological target: T4, PAC1-PAC2 complex (Homo sapiens); assay: as §1, with “mKG-labeled PAC1/C-terminal” for “mKG-labeled PAC3/C-terminal”, “mKG-labeled PAC2” for “mKG-labeled PAC3 homodimer”, “at 0.1” for “at 1”; assay type: protein-complex assay; outline: as §2
[6] = biological target: T3, Proteasome assembly chaperone 3 (Homo sapiens); assay: as §1, with “at 10” for “at 1”; outline: as §2
[7] = biological target: T4, PAC1-PAC2 complex (Homo sapiens); assay: as §1, with “mKG-labeled PAC1/C-terminal” for “mKG-labeled PAC3/C-terminal”, “mKG-labeled PAC2” for “mKG-labeled PAC3 homodimer”, “at 10” for “at 1”; assay type: protein-complex assay; outline: as §2

With `COc1c(C)c(OC(=O)c2c(C)c(C)c(OC(=O)c3c(C)c(Oc4c(C)c(C)c(C(=O)Oc5c(C)c(C)c(C(=O)O)c(OC)c5C)c(OC)c4C)c(O)c(C)c3O)c(C)c2OC)c(C)c(C)c1C(=O)O` the pIC50 [1] was 7.70, the pIC50 (PAC1-PAC2 complex) was less than 3.60 and the inhibition [2] was 94%. The inhibition [3] was 85%, the inhibition [4] was 9% and the inhibition [5] was 9%.
With `COCOC(=O)c1c(C)c(C)c(OC(=O)c2c(C)c(C)c(OCc3cccc(COc4c(C)c(C)c(C(=O)Oc5c(C)c(C)c(C(=O)OCOC)c(OC)c5C)c(OC)c4C)c3Br)c(C)c2OC)c(C)c1OC` the inhibition [6] was 0%, the inhibition [2] was 0% and the inhibition [3] was 0%. For the same molecule, the inhibition [7] was 6%, the inhibition [4] was 0% and the inhibition [5] was 3%.
`COc1c(C)c(OC(=O)c2c(C)c(C)c(OCc3cccc(COc4c(C)c(C)c(C(=O)Oc5c(C)c(C)c(C(=O)O)c(OC)c5C)c(OC)c4C)n3)c(C)c2OC)c(C)c(C)c1C(=O)O` gave an inhibition [6] of 88%, an inhibition [2] of 43% and an inhibition [3] of 18%. For the same molecule, the inhibition [7] was 40%, the inhibition [4] was 5% and the inhibition [5] was 9%.
Molecule `COc1c(C)c(OC(=O)c2c(C)c(C)c(OC[C@@H]3OC(=O)O[C@H]3COc3c(C)c(C)c(C(=O)Oc4c(C)c(C)c(C(=O)O)c(OC)c4C)c(OC)c3C)c(C)c2OC)c(C)c(C)c1C(=O)O` has an inhibition [6] of 41%, an inhibition [2] of 5% and an inhibition [3] of 2%. For the same molecule, the inhibition [7] was 49%, the inhibition [4] was 17% and the inhibition [5] was 15%.
For `COc1c(C)c(OC(=O)c2c(C)c(C)c(OC(=O)c3c(C)c(C(=O)Oc4c(C)c(C)c(C(=O)Oc5c(C)c(C)c(C(=O)O)c(OC)c5C)c(OC)c4C)c(OC)c(C)c3OC)c(C)c2OC)c(C)c(C)c1C(=O)O`, the inhibition [6] was 85%, the inhibition [2] was 49% and the inhibition [3] was 29%. For the same molecule, the inhibition [7] was 38%, the inhibition [4] was 2% and the inhibition [5] was 9%.
Work on `COc1c(C)c(OC(=O)c2c(C)c(C)c(OC(=O)c3c(C)cc(O)c(Cc4c(C)c(C(=O)Oc5c(C)c(C)c(C(=O)Oc6c(C)c(C)c(C(=O)O)c(OC)c6C)c(OC)c5C)c(O)c(C)c4O)c3O)c(C)c2OC)c(C)c(C)c1C(=O)O` yielded a pIC50 [1] of less than 3.60.
`COc1c(C)c(OC(=O)c2c(C)c(C)c(OC(=O)CCC(=O)Oc3c(C)c(C)c(C(=O)Oc4c(C)c(C)c(C(=O)O)c(OC)c4C)c(OC)c3C)c(C)c2OC)c(C)c(C)c1C(=O)O` was tested, and the inhibition [6] was 34%, the inhibition [2] was 9% and the inhibition [3] was 0%. For the same molecule, the inhibition [7] was 28%, the inhibition [4] was 16% and the inhibition [5] was 5%.
For `COc1c(C)c(OC(=O)c2c(C)c(C)c(OCc3cccc(COc4c(C)c(C)c(C(=O)Oc5c(C)c(C)c(C(=O)O)c(OC)c5C)c(OC)c4C)c3Br)c(C)c2OC)c(C)c(C)c1C(=O)O`, the inhibition [6] was 86%, the inhibition [2] was 38% and the inhibition [3] was 26%. It also gave an inhibition [7] of 57%, an inhibition [4] of 5% and an inhibition [5] of 3%.
In the case of `COc1c(C)c(OC(=O)c2ccc(Oc3cccc(C(=O)Oc4c(C)c(C)c(C(=O)Oc5c(C)c(C)c(C(=O)O)c(OC)c5C)c(OC)c4C)c3C)c(C)c2)c(C)c(C)c1C(=O)O`, the inhibition [6] was 99%, the inhibition [2] was 34% and the inhibition [3] was 19%. For the same molecule, the inhibition [7] was 89%, the inhibition [4] was 31% and the inhibition [5] was 1%.
`COc1c(C)c(OC(=O)c2c(C)c(C)c(OC(=O)c3c(C)c(C(=O)Oc4c(C)c(C)c(C(=O)Oc5c(C)c(C)c(C(=O)O)c(OC)c5C)c(OC)c4C)c(O)c(C)c3O)c(C)c2OC)c(C)c(C)c1C(=O)O` showed an inhibition [6] of 94%, an inhibition [2] of 17% and an inhibition [3] of 4%. The inhibition [7] was 69%, the inhibition [4] was 23% and the inhibition [5] was 21%.
`COc1c(C)c(OC(=O)c2ccc(Oc3cccc(C(=O)Oc4c(C)c(C)c(C(=O)Oc5c(C)c(C)c(C(=O)O)c(OC)c5C)c(OC)c4C)c3C)cc2)c(C)c(C)c1C(=O)O` was tested, and the inhibition [6] was 98%, the inhibition [2] was 40% and the inhibition [3] was 4%. For the same molecule, the inhibition [7] was 91%, the inhibition [4] was 37% and the inhibition [5] was 15%.
In the case of `COc1c(C)c(OC(=O)c2c(C)c(C)c(OC(=O)C3=C(C)[C@@](C)(O)[C@@]4(O)Oc5c(C)c(OC)c(C(=O)Oc6c(C)c(C)c(C(=O)O)c(OC)c6C)c(C)c5C[C@@]4(C)C3=O)c(C)c2OC)c(C)c(C)c1C(=O)O`, the pIC50 [1] was less than 3.60.
`COc1c(C)c(OC(=O)c2c(C)c(C)c(OC/C=C/COc3c(C)c(C)c(C(=O)Oc4c(C)c(C)c(C(=O)O)c(OC)c4C)c(OC)c3C)c(C)c2OC)c(C)c(C)c1C(=O)O` was tested, and the inhibition [6] was 94%, the inhibition [2] was 30% and the inhibition [3] was 7%. The inhibition [7] was 68%, the inhibition [4] was 16% and the inhibition [5] was 5%.
`COc1c(C)c(OC(=O)c2ccc(Oc3cccc(C(=O)Oc4c(C)c(C)c(C(=O)Oc5c(C)c(C)c(C(=O)O)c(OC)c5C)c(OC)c4C)c3)cc2)c(C)c(C)c1C(=O)O` was tested, and the inhibition [6] was 99%, the inhibition [2] was 37% and the inhibition [3] was 7%. The inhibition [7] was 98%, the inhibition [4] was 35% and the inhibition [5] was 9%.
Work on `COc1c(C)c(OC(=O)c2c(C)c(C)c(OC[C@H](O)[C@@H](O)COc3c(C)c(C)c(C(=O)Oc4c(C)c(C)c(C(=O)O)c(OC)c4C)c(OC)c3C)c(C)c2OC)c(C)c(C)c1C(=O)O` yielded an inhibition [6] of 53%, an inhibition [2] of 17% and an inhibition [3] of 0%. It also gave an inhibition [7] of 39%, an inhibition [4] of 17% and an inhibition [5] of 5%.
`COCOC(=O)c1c(C)c(C)c(OC(=O)c2c(C)c(C)c(OC(=O)c3c(C)c(C(=O)Oc4c(C)c(C)c(C(=O)Oc5c(C)c(C)c(C(=O)OCOC)c(OC)c5C)c(OC)c4C)c(OC)c(C)c3OC)c(C)c2OC)c(C)c1OC` gave an inhibition [6] of 2%, an inhibition [2] of 5% and an inhibition [3] of 12%. For the same molecule, the inhibition [7] was 1%, the inhibition [4] was 0% and the inhibition [5] was 3%.
With `COc1c(C)c(O)c(C)c(C)c1C(=O)Oc1c(C)c(C)c(C(=O)O)c(OC)c1C` the inhibition [6] was 21%, the inhibition [2] was 9% and the inhibition [3] was 11%. For the same molecule, the inhibition [7] was 11%, the inhibition [4] was 0% and the inhibition [5] was 3%.
